Experimental data pooled from the literature.
Compare with care: the assays were run in different laboratories. In brackets after ≈: the same amount, converted by molar mass.
Organism: Escherichia coli

CC[C@H](C)[C@H](NC(=O)OCC1c2ccccc2-c2ccccc21)C(=O)Sc1cccccc1=O
MIC80 (microbial growth, broth dilution; ATCC35218): > 100 µM

CCCCCCCCCCCC(=O)Oc1c(C)c(O)c(C(=O)/C=C/c2ccccc2)c(OC)c1C
MBC (microbial killing, broth dilution; ATCC25922): > 5000 µg/mL

Cc1ccc(C(C)C)cc1OCc1cn(-c2ccc([N+](=O)[O-])cc2)nn1
IC50 (microbial growth, broth dilution; ATCC25922): 532 µg/mL

COc1cc(C=Cc2cc(-c3ccc(N(C)C)cc3)nc(O)n2)ccc1O
inhibition zone (microbial growth, disc diffusion; ATCC25922; 500 µg/mL): 11 mm

O=C(N[C@H](CO)[C@H](O)c1ccc([N+](=O)[O-])cc1)C(Cl)Cl
MIC90 (microbial growth; ATCC35218): 0.98 µg/mL (≈ 3.03 µM)

COc1c(C)c(OC)c2c(c1C)OC(c1ccccc1)CC2=O (stereo not drawn)
MBC (microbial killing, broth dilution; ATCC25922): > 5000 µg/mL

Clc1ccc(-c2nc3ccccc3n2Cc2ccccc2)cc1
MIC (microbial growth, broth dilution; ATCC25922): 128 µg/mL (≈ 401 µM)

COc1c(N2C[C@@H]3CCCN[C@@H]3C2)c(F)cc2c(=O)c(C(=O)O)cn(C3CC3)c12
MIC90 (microbial growth; ATCC35218): 0.06 µg/mL (≈ 0.149 µM)

N=C(N)c1ccccc1OCCCCCOc1ccccc1C(=N)N
MIC (microbial growth; BW25113): > 200 µg/mL

Cc1ccc(-n2cc(COc3cccc4cccnc34)nn2)cc1
IC50 (microbial growth, broth dilution; ATCC25922): 176 µg/mL

CC(C)Oc1c(NC(=O)c2ccc(NC(=O)[C@H](CC(N)=O)NC(=O)c3ccc(NC(=O)c4ccc(C#N)cc4)cc3)cc2)ccc(C(=O)NC2CCNCC2)c1O
MIC (microbial growth; DSM1116): > 64 µg/mL

CC1(C)S[C@@H]2[C@H](NC(=O)[C@H](N)c3ccc(O)cc3)C(=O)N2[C@H]1C(=O)O
inhibition zone (microbial growth, disc diffusion; ATCC25922; 250 µg/mL): 11.2 mm

CC1(C)SC2C(NC(=O)C(NC(=O)C3=C(O)C4CCCN4C3=O)c3ccccc3)C(=O)N2C1C(=O)O (stereo not drawn)
inhibition zone (microbial growth, well diffusion; BW25113; 200 µM): 11 mm

Fc1ccc(-n2cc(COc3cccc4cccnc34)nn2)cc1
IC50 (microbial growth, broth dilution; ATCC25922): 405 µg/mL

O=C(N/N=C/c1ccc([N+](=O)[O-])o1)c1ccc(O)cc1
MIC90 (microbial growth; ATCC 8739, ATCC8739): > 1000 µg/mL

CC1(C)S[C@@H]2[C@H](NC(=O)[C@H](N)c3ccccc3)C(=O)N2[C@H]1C(=O)O
inhibition zone (microbial growth, disc diffusion; 50 µg/disc): 21 mm

CC1(C)SC2C(NC(=O)C(NC(=O)C3=C(O)C(Cc4ccsc4)NC3=O)c3ccccc3)C(=O)N2C1C(=O)O (stereo not drawn)
inhibition zone (microbial growth, well diffusion; BW25113; 200 µM): 10 mm

N=C(N)c1ccccc1OCc1ccc(COc2ccccc2C(=N)N)cc1
MIC (microbial growth; BW25113): > 200 µg/mL

Cc1ccc(-n2cc(COC3=CC(=O)c4ccccc4C3=O)nn2)cc1
IC50 (microbial growth, broth dilution; ATCC25922): 224 µg/mL

N=C(N)c1ccc(OCc2ccccc2COc2ccc(C(=N)N)cc2)cc1
MIC (microbial growth, broth dilution; W3110): > 200 µg/mL

COc1cc(C=CC(=O)CC(c2ccc(N(C)C)cc2)n2ccnc2)ccc1O (stereo not drawn)
inhibition zone (microbial growth, disc diffusion; ATCC25922; 500 µg/mL): 8.67 mm

O=C(Sc1cccccc1=O)c1cccc(C(F)(F)F)c1
MIC80 (microbial growth, broth dilution; ATCC35218): 19.8 µM (≈ 6.14 µg/mL)

Cc1ccc(S(=O)(=O)Oc2cc(C(C)C)ccc2C)cc1
IC50 (microbial growth, broth dilution; ATCC25922): 317 µg/mL

N=C(N)c1cccc(OCc2cccc(COc3cccc(C(=N)N)c3)c2)c1
MIC (microbial growth; BW25113): > 200 µg/mL

O=[N+]([O-])c1ccc(-c2nc3ccccc3[nH]2)cc1
MIC (microbial growth, broth dilution; ATCC25922): 128 µg/mL (≈ 535 µM)

Oc1ccc(-c2ccsc2)cc1O
IC50 (microbial growth; AS19; 10 h): 29.9 µM

N=C(N)c1ccc(OCCCCCCCCOc2ccc(C(=N)N)cc2)cc1
MIC (microbial growth; BW25113): 50 µg/mL (≈ 131 µM)

NS(=O)(=O)c1ccc(-n2cc(COc3cccc4cccnc34)nn2)cc1
IC50 (microbial growth, broth dilution; ATCC25922): 880 µg/mL

Fc1ccc(-c2nc3ccccc3[nH]2)cc1
MIC (microbial growth, broth dilution; ATCC25922): 256 µg/mL (≈ 1210 µM)

CC(C)Oc1c(NC(=O)c2ccc(NC(=O)[C@H](CC(N)=O)NC(=O)c3cccc(NC(=O)c4ccc(C#N)cc4)c3)cc2)ccc(C(=O)Nc2ccc(C(=O)O)cc2)c1O
MIC (microbial growth; DSM1116): > 64 µg/mL

C=CCCCCCCCCCCCC(O)CC(O)CO (stereo not drawn)
IC50 (microbial growth, broth dilution; ATCC35218): > 200 µg/mL

CSc1ccc(-c2nc3ccc(C)cc3[nH]2)cc1
MIC (microbial growth, broth dilution; ATCC25922): 32 µg/mL (≈ 126 µM)

O=C(Cc1ccccc1)Sc1cccccc1=O
MIC80 (microbial growth, broth dilution; ATCC35218): 19.8 µM (≈ 5.08 µg/mL)

C#CCCCCCCCCCCCC(O)CC(O)CO (stereo not drawn)
IC50 (microbial growth, broth dilution; ATCC35218): > 200 µg/mL

COc1c(C)c(O)c(C)c(O)c1C(=O)/C=C/c1ccccc1
MBC (microbial killing, broth dilution; ATCC25922): > 5000 µg/mL

O=[N+]([O-])c1ccc(-c2nc3ccccc3n2Cc2ccccc2)cc1
MIC (microbial growth, broth dilution; ATCC25922): 64 µg/mL (≈ 194 µM)

CC1(C)SC2C(NC(=O)C(NC(=O)C3=C(O)C(Cc4ccccc4)NC3=O)c3ccccc3)C(=O)N2C1C(=O)O (stereo not drawn)
inhibition zone (microbial growth, well diffusion; BW25113; 200 µM): 12 mm

Cc1ccc(C(C)C)cc1O
IC50 (microbial growth, broth dilution; ATCC25922): 96.2 µg/mL

C=CCOc1c(C)c(O)c(C(=O)/C=C/c2ccccc2)c(OC)c1C
MBC (microbial killing, broth dilution; ATCC25922): > 5000 µg/mL

CC(C)Oc1c(NC(=O)c2ccc(NC(=O)[C@H](CC(N)=O)NC(=O)c3ccc(-c4nn[nH]c4-c4ccc(C#N)cc4)cc3)cc2)ccc(C(=O)Nc2ccc(C(=O)O)cc2)c1O
MIC (microbial growth; DSM1116): > 64 µg/mL

COc1c(C)c(OS(=O)(=O)c2ccc3ccccc3c2)c(C)c(OS(=O)(=O)c2ccc3ccccc3c2)c1C(=O)/C=C/c1ccccc1
MBC (microbial killing, broth dilution; ATCC25922): > 5000 µg/mL

O=S(=O)(Oc1cccc2cccnc12)c1ccccc1
IC50 (microbial growth, broth dilution; ATCC25922): 277 µg/mL
